ADAM10 inh: human ADAM10 inhibitors, primary screen, biochemical, QFRET, HTS | inhibition, % at 7 µM | AID 720582, 2013 | recombinant ADAM10, EDANS/DABCYL FRET peptide cleavage, 3 h | 0.62% of 370,000 active;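 active means inhibition above a per-campaign cutoff equal to the mean of compounds falling between control-based bounds plus 3 SD, cut at about 20% in these data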;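 further: 0% = DMSO wells while the 100% control is not disclosed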
PLCb3 inh: human PLC-beta3 inhibitors, primary screen, biochemical, fluorescence | 1-phosphatidylinositol 4,5-bisphosphate phosphodiesterase beta-3 (Homo sapiens), Q01970 | Purified PLC-beta3, fluorogenic substrate | inhibition, % at 12.2 µM | 0.18% of 370,000 active | AID 720704, 2013;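 further: 0% = median of compound wells on plate and 100% = full blocker control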
Tb MetRS inh: T. brucei MetRS inhibitors, primary screen, biochemical, luminescence; inhibition, % at 11.9 µM; purified T. brucei MetRS, ATP depletion, Kinase-Glo luminescence; AID 624268, 2012; 0.4% of 360,000 active; methionyl-tRNA synthetase (Trypanosoma brucei brucei);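 active means inhibition above a per-plate cutoff of the control wells' mean inhibition plus 3 SD, cut at about 5.5% in these data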;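 further: 0% = DMSO wells median and 100% = median of wells with control inhibitor compound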
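Test system – parasite MetRS enzyme · Reagent – substrates ATP, L-methionine and bulk Escherichia coli tRNA · Doses – 11.9 µM compound single dose, 0.9% DMSO · Times – 15 min enzyme-compound preincubation, 2 h reaction, 10 min detection, 25 °C · Signal – Kinase-Glo luminescence, ATP depletion format · Controls – DMSO-only wells as low control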
PLC-gamma1 inh: PLC-gamma1 enzyme inhibitors, primary screen, biochemical, fluorescence, purified enzyme. 1-phosphatidylinositol 4,5-bisphosphate phosphodiesterase gamma-1 (Homo sapiens), P19174. fluorogenic substrate. inhibition, % at 12.2 µM. 0.84% of 370,000 active. AID 720700, 2013; in the data active means inhibition above about 9.5%
Target sequence (P19174 whole entry, looked up): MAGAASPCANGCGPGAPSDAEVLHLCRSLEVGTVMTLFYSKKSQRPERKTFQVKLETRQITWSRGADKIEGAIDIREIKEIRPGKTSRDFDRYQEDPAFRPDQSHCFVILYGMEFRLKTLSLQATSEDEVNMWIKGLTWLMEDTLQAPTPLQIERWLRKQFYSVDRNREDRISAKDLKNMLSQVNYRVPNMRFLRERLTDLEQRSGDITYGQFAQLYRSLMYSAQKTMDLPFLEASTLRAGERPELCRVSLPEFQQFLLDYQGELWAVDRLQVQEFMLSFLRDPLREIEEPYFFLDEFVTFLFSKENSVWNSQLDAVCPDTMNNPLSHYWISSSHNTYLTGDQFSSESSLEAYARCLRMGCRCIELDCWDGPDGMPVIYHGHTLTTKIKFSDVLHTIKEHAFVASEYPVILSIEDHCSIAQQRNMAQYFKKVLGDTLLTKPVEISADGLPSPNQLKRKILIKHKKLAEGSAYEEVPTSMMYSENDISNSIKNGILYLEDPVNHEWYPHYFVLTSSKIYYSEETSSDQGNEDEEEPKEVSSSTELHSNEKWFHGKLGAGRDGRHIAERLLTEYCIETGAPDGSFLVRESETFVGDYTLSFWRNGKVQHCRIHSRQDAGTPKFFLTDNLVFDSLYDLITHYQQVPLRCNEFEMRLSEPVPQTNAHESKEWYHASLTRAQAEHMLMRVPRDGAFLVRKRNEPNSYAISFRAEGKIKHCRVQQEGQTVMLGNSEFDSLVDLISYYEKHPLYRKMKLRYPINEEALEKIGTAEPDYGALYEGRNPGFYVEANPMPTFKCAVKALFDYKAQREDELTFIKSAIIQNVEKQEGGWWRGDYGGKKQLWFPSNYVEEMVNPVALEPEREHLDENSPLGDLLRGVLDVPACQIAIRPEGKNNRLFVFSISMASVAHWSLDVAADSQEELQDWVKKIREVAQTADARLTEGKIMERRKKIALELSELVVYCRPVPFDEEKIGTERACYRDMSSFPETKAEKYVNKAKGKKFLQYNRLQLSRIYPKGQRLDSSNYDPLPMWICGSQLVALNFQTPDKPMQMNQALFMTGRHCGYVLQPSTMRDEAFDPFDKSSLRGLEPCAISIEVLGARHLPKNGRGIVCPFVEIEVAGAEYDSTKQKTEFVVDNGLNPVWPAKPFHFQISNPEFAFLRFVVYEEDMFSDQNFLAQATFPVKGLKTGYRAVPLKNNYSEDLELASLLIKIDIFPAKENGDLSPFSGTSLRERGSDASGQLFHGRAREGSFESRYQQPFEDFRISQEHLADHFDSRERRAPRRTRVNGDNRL
ADAM17 inh: ADAM17 inhibitors, primary screen, biochemical, QFRET; recombinant ADAM17, EDANS/DABCYL FRET peptide cleavage; 0.83% of 370,000 active; Disintegrin and metalloproteinase domain-containing protein 17 (Homo sapiens), P78536; inhibition, % at 6.95 µM;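 active means inhibition above the mean of compounds lying between control limits plus 3 SD, set per campaign, cut at about 8.5% in these data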;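 further: 0% = DMSO-only wells as the low control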
ADAM10 confirm: human ADAM10 inhibitors, confirmation, biochemical, QFRET, triplicate; shares compounds with ADAM10 inh; AID 743208, 2013; 1% of 2,100 active; inhibition, % at 6.95 µM; ADAM10 QFRET peptide cleavage, EDANS fluorescence;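 active means inhibition above about 20% chosen separately for each screening run, limit read from the data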;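 further: 0% = DMSO wells and 100% = marimastat wells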
ADAM17 counter: ADAM17 inhibitors, counter-screen for ADAM10 exosite inhibitor project, biochemical, QFRET, high throughput. shares compounds with ADAM10 inh. ADAM17 QFRET peptide cleavage, EDANS fluorescence. inhibition, % at 6.95 µM. 0.5% of 2,100 active;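 active means mean triplicate inhibition above the solvent-only control wells' mean plus 3 SD, cut at about 12% in these data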;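 further: 0% = DMSO wells and 100% = marimastat wells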
ADAM10 ctr: ADAM10 inhibitors, counter-screen for ADAM17 exosite inhibitor project, biochemical, FRET, human ADAM10. shares compounds with ADAM17 inh. inhibition, % at 6.95 µM. recombinant ADAM10, EDANS/DABCYL FRET peptide cleavage, 3 h. 47% of 2,900 active. AID 743256, 2014;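 active means mean inhibition over the triplicate runs exceeds the activity threshold set in the earlier primary screen, cut at about 20% in these data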;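 further: 0% = DMSO wells and 100% = marimastat wells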
ADAM17 confirm: ADAM17 inhibitors, hit retest, confirmation, biochemical, QFRET peptide cleavage. shares compounds with ADAM17 inh. recombinant ADAM17, EDANS/DABCYL QFRET peptide cleavage. inhibition, % at 6.95 µM. 65% of 2,900 active;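 active means mean inhibition across replicates above the hit cutoff set in the primary screen, cut at about 8.5% in these data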;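 further: 0% = DMSO wells and 100% = marimastat wells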
PLCg1 ctr: PLC-gamma1 enzyme inhibitors, counter-screen for PLC-beta3 inhibitor project, biochemical, fluorescence | shares compounds with PLC-gamma1 inh | purified PLC-gamma1, fluorogenic substrate | inhibition, % at 12.3 µM | 3.1% of 3,300 active | AID 743258, 2014; in the data active means inhibition above about 9.5%
PLCbeta3 conf: PLC-beta3 inhibitor confirmation, biochemical, fluorescence, purified enzyme. inhibition, % at 12.3 µM. fluorogenic substrate fluorescence. AID 743261, 2014. shares compounds with PLC-gamma1 inh. 1% of 3,300 active
* marks the source's active call; other numbers are inactive results; x = no result given. Most compounds without a hit are left out; they make up all but 2.3% or so of the library. Unless noted, no stated cut-off is given here; in the data, active means inhibition above about 11%; inactive means the rest.

SMILES	ADAM10 inh	PLCb3 inh	Tb MetRS inh	PLC-gamma1 inh	ADAM17 inh	ADAM10 confirm	ADAM17 counter	ADAM10 ctr	ADAM17 confirm	PLCg1 ctr	PLCbeta3 conf
COC(=O)c1ccc(N)cc1O	-6	0	-1	1	-2	x	x	x	x	x	x
COc1ccc(CN(CCC(c2ccc(F)cc2)C2CCOC(C)(C)C2)C(=O)c2ccco2)cc1 (configuration not stated)	22*	4	-1	9	14*	5	2	25*	15*	x	x
CCC[C@H]1[C@@H](OC(=O)NCc2cccc(C(F)(F)F)c2)CC[C@@]23CCCN2C(=O)CCC[C@@H]13	13	6	x	1	7	x	x	x	x	x	x
O=C(CN1CCN(S(=O)(=O)c2ccc(Br)cc2)CC1)Nc1ccc2c(c1)OCO2	21*	0	-1	10.0*	1	0	0	x	x	-3	-3
C=CCNc1cccc2c1S(=O)(=O)N[C@@H](CC(C)C)CO2	-4	3	x	1	-3	x	x	x	x	x	x
COC(=O)C(NC(=O)c1ccccc1C)(Nc1ncc(S(=O)(=O)c2ccc([N+](=O)[O-])cc2)s1)C(F)(F)F (configuration not stated)	33*	9	0	12*	12*	1	1	18	8	-1	0
O=[N+]([O-])c1cc(S(=O)(=O)N2CCOCC2)ccc1N1CCNCC1	2	6	0	-1	-2	x	x	x	x	x	x
COc1cc(C(c2c(C)[nH][nH]c2=O)c2c(C)[nH][nH]c2=O)cc([N+](=O)[O-])c1O	20*	8	0	15*	10*	5	0	3	0	3	0
Oc1ccc(-c2cnc3c(Nc4cccc(OC(F)(F)C(F)F)c4)nccn23)cc1	-30	-339	0	-262	-7	x	x	x	x	x	x
CC(C)[C@H](NC(=O)[C@@H]1CSC2c3ccccc3C(=O)N21)C(=O)NCC1CCCO1 (some centres not stated)	-1	4	0	4	1	x	x	x	x	x	x
COc1ccc(C(c2nnnn2Cc2ccccc2)N2CCN(C/C=C/c3ccccc3)CC2)cc1 (configuration not stated)	24*	1	0	14*	12*	1	1	17	11*	-2	-1
COc1ccc(Cl)cc1-c1n[nH]c(=S)n1C1CCCCC1	29*	4	0	6	8.7*	0	0	34*	21*	x	x
COc1ccc(S(=O)(=O)Nc2ccc(C)cc2)cc1N(C)S(=O)(=O)c1ccc(Cl)cc1	32*	3	-1	11*	19*	7	2	40*	21*	0	5
OC(c1ccccc1)(c1nc(-c2ccccc2)cs1)C(F)(F)F (configuration not stated)	23*	4	0	3	8.8*	8	2	33*	17*	x	x
CC(=O)Nc1ccc(SC[C@H](Cc2ccccc2)N2CC[C@@H](C(C)(C)C)CCC2=O)cc1	36*	3	0	11*	12*	5	1	22*	15*	3	3
O=[N+]([O-])c1ccc(O)c(/C=N/Nc2ccccn2)c1	24*	-2	-1	-1	30*	29*	31*	48*	54*	x	x
OC(c1ccccc1)(c1nc(-c2ccc3c(c2)OCO3)cs1)C(F)(F)F (configuration not stated)	23*	5	-1	1	9.2*	13	4	25*	14*	x	x
CN1C(=O)c2cc(NS(=O)(=O)c3ccc(F)cc3)ccc2OC[C@H]2O[C@@H](CC(=O)NCC(F)(F)F)CC[C@@H]21	26*	7	x	12*	-18	13	3	x	x	13*	17*
O=C(OCc1ccccc1Cl)c1cc([N+](=O)[O-])ccc1N1CCOCC1	20*	3	0	14*	8	3	0	x	x	0	2
COc1ccc(S(=O)(=O)NN(C)C)cc1N(C)S(=O)(=O)c1ccc(Cl)cc1	-1	-2	0	2	1	x	x	x	x	x	x
Nc1ncnc2c1ncn2[C@@H]1O[C@H](C(=O)N[C@@H](CCc2ccccc2)C(=O)N2CCN(C(=O)N3CCOCC3)CC2)[C@@H](O)[C@H]1O	5	4	x	-1	0	x	x	x	x	x	x
CCN(C(=O)COC(=O)CNC(=O)c1ccc(C)s1)c1ccccc1	-10	1	0	2	-3	x	x	x	x	x	x
COc1cc([N+](=O)[O-])cc(/C=N/NC(=O)C(C)Nc2ccccc2C)c1O (configuration not stated)	26*	4	0	4	10.0*	0	1	24*	12*	x	x
Cc1ccc(S(=O)(=O)N(C)/N=C2/C(=O)N(CC(=O)O)c3ccccc32)cc1	-1	-1	0	4	-9	x	x	x	x	x	x
CCOc1ccccc1OCC(=O)OCc1csc(CC(=O)Nc2ccccc2C)n1	-9	-6	0	1	-2	x	x	x	x	x	x
Nc1ccc(S(=O)(=O)Nc2nccc(/C=C/c3cccc(Br)c3)n2)cc1	-4	-4	0	-2	1	x	x	x	x	x	x

High-throughput results as filed in PubChem.
